Source: ChEMBL document CHEMBL4043294, “Chemogenomic Profiling of Human and Microbial FK506-Binding Proteins” (J Med Chem, 2018)
Activity calls are given as the source filed them. The rule behind the calls is not given here.

What was measured:
[1] = target: Peptidyl-prolyl cis-trans isomerase FKBP1A (Homo sapiens, UniProt P62942); test: (§1) Displacement of 5-(3-(4-(((5S,6S)-10-(3,5-dichlorophenylsulfonyl)-2-oxo-5-vinyl-3,10-diazabicyclo[4.3.1]decan-3-yl)methyl)-1H-1,2,3-triazol-1-yl)propylcarbamoyl)-2-(6-(dimethylamino)-3-(dimethyliminio)-3,10-dihydroanthracen-9-yl)benzoate from human FKBP12 after 30 mins by fluorescence polarization assay
Peptidyl-prolyl cis-trans isomerase FKBP1A, sequence (P62942 whole entry): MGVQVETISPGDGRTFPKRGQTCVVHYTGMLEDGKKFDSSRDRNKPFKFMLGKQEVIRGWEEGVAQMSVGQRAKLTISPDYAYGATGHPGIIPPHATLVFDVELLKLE
Method in brief: (§2)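 Competitive fluorescence polarization against a TAMRA-labelled tracer in 20 mM NaCl, 20 mM HEPES pH 8.0, 0.002% Tween20. Ligand serially diluted 1:1 in DMSO, then diluted 50-fold into tracer-containing buffer and added to protein. Equilibrated 30 min at room temperature before polarization read. Competition curves fitted.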

[2] = as §1, with “[…] FKBP35” for “human FKBP12”; design: species or system Plasmodium falciparum; method in brief: as §2
Chlamydia trachomatis = test: Antibacterial activity against Chlamydia trachomatis Serovar D infected in human Hep2 or HeLa cells assessed as decrease in generation of infectious elementary bodies at 10 uM after 48 hrs by immunofluorescent staining-based assay; format: functional, cell-based
Method in brief: (§3)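 HEp-2 or HeLa cells, 3.5 × 10^4 per well in RPMI1640 with 5% FBS, nonessential amino acids and 2 mM glutamine, grown overnight at 37 °C in 5% CO2. Inhibitor added at infection (C. pneumoniae CWL029 0.2 IFU/cell; C. trachomatis serovar D 0.5 IFU/cell). Plates centrifuged at 700g for 1 h at 35 °C, then incubated 48 h. Inclusions stained with anti-chlamydial-LPS immunofluorescence and host cells counterstained with Evans Blue. Recoverable bacteria normalized to untreated controls.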

[3] = as §1, with “Chlamydia trachomatis Mip” for “human FKBP12”; method in brief: as §2
[4] = as §1, with “Candida albicans” for “human”; method in brief: as §2
[5] = target: T1, Peptidyl-prolyl cis-trans isomerase Mip (Chlamydia pneumoniae, UniProt Q9Z7P3); test: as §1, with “Chlamydia pneumoniae Mip” for “human FKBP12”; method in brief: as §2
T1 sequence (Q9Z7P3 whole entry): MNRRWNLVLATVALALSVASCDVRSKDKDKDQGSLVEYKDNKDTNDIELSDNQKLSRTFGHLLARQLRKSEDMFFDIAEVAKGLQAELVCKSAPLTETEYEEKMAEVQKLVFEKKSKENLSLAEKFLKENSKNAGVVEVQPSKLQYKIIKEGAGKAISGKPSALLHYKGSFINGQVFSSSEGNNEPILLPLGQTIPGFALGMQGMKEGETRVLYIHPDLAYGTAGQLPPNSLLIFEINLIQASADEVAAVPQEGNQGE

Chlamydia pneumoniae [6] = test: Antibacterial activity against Chlamydia pneumoniae CWL029 infected in human Hep2 or HeLa cells assessed as decrease in inclusion size at 10 uM after 48 hrs by immunofluorescent staining-based assay; format: functional, cell-based; method in brief: as §3
[7] = target: Outer membrane protein MIP (Legionella pneumophila, UniProt Q70YI1); test: as §1, with “Legionella pneumophila Mip” for “human FKBP12”; method in brief: as §2
Outer membrane protein MIP, sequence (Q70YI1 21-233 limits assumed): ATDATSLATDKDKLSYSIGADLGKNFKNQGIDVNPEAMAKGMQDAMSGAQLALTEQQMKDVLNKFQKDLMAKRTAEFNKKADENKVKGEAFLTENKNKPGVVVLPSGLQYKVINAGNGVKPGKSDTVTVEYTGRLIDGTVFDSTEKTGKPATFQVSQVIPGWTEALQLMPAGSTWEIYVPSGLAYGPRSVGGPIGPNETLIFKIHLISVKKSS

Chlamydia pneumoniae [8] = test: Antibacterial activity against Chlamydia pneumoniae CWL029 infected in human Hep2 or HeLa cells assessed as decrease in generation of infectious elementary bodies at 10 uM after 48 hrs by immunofluorescent staining-based assay; format: functional, cell-based; method in brief: as §3
[9] = target: T2, Peptidyl-prolyl cis-trans isomerase FKBP3 (Homo sapiens, UniProt Q00688); test: as §1, with “FKBP25” for “FKBP12”; method in brief: as §2
T2 sequence (Q00688 whole entry): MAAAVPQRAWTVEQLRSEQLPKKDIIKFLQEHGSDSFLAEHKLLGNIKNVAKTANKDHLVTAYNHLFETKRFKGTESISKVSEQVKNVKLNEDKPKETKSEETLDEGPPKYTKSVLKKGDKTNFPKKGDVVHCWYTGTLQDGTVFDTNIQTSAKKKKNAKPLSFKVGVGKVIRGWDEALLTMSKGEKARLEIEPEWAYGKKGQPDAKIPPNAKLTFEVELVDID

[10] = target: T3, Peptidyl-prolyl cis-trans isomerase FKBP4 (Homo sapiens, UniProt Q02790); test: as §1, with “FKBP52” for “FKBP12”; method in brief: as §2
T3 sequence (Q02790 whole entry): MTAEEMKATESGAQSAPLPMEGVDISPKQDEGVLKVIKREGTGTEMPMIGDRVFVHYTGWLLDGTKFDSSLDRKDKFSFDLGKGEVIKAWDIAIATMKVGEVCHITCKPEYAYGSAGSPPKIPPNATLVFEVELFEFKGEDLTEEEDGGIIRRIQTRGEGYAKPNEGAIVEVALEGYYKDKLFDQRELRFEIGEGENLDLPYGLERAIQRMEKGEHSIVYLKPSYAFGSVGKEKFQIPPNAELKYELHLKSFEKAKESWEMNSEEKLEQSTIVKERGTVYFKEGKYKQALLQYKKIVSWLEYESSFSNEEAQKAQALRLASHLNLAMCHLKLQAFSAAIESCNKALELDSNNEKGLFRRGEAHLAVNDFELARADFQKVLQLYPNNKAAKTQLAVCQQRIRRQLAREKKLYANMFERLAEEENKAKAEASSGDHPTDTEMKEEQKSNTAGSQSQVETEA

[11] = target: T4, Peptidyl-prolyl cis-trans isomerase FKBP5 (Homo sapiens, UniProt Q13451); test: as §1, with “FKBP51” for “FKBP12”; method in brief: as §2
T4 sequence (Q13451 whole entry): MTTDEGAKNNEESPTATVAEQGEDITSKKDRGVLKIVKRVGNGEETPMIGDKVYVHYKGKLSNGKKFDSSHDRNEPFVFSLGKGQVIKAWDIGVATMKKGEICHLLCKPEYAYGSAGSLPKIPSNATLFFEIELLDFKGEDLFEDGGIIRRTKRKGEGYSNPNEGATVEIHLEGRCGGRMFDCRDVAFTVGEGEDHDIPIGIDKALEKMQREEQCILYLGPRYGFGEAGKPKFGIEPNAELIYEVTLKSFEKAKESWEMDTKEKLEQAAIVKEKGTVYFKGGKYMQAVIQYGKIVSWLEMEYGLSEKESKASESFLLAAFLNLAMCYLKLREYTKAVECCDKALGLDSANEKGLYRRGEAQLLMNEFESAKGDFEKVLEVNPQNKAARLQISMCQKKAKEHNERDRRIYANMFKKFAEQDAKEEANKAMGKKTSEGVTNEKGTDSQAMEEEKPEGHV

[12] = target: T5, Peptidyl-prolyl cis-trans isomerase FKBP2 (Homo sapiens, UniProt P26885); test: as §1, with “FKBP13” for “FKBP12”; method in brief: as §2
T5 sequence (P26885 whole entry): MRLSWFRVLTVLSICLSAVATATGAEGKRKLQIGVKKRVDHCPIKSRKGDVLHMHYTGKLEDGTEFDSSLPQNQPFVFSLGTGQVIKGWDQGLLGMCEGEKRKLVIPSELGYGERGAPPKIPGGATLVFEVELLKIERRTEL

[13] = target: Peptidyl-prolyl cis-trans isomerase FKBP1B (Homo sapiens, UniProt P68106); test: as §1, with “FKBP12.6” for “FKBP12”
Peptidyl-prolyl cis-trans isomerase FKBP1B, sequence (P68106 whole entry): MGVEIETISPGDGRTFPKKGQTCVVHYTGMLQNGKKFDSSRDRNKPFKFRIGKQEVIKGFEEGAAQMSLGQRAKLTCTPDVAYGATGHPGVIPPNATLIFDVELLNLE
Method in brief: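 Competitive fluorescence polarization with the fluorescent tracer in 20 mM NaCl, 20 mM HEPES pH 8.0, 0.002% Tween20. Ligand is serially diluted 1:1 in DMSO, then 1:50 into tracer-containing buffer. This mix is added to protein at 1.11× final concentration (protein:mix 45:5). After 30 min at room temperature to reach equilibrium, polarization is read and competition curves are fitted.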

Plasmodium falciparum [14] = test: Antiparasitic activity against multidrug-resistant Plasmodium falciparum Dd2 infected in human RBC assessed as decrease in parasitemia after 60 hrs by Hoechst 33342 staining-based flow cytometric method; format: functional; conditions: Dd2, 60 h
Method in brief: (§4)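 Sorbitol-synchronized early-stage parasites, adjusted to 1% parasitemia at 2% hematocrit. Serial dilutions of compound in DMSO (≤0.05% per well) applied in triplicate for 60 h. Cells stained with 16.2 μM Hoechst 33342 in PBS for 20 min at room temperature. Parasitemia read by flow cytometry; IC50 estimated from dose–response curves.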

Plasmodium falciparum [15] = test: Antiparasitic activity against Plasmodium falciparum 3D7 infected in human RBC assessed as decrease in parasitemia after 60 hrs by Hoechst 33342 staining-based flow cytometric method; format: functional; conditions: for IC50: 3D7, 60 h; method in brief: as §4
Legionella pneumophila = test: Antibacterial activity against Legionella pneumophila Corby infected in differentiated human THP1 cells assessed as bacterial growth inhibition after 24 hrs; format: functional
Method in brief: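 THP-1 monocytes at 5 × 10^5 cells/mL were differentiated with 100 nM PMA for 2 days. L. pneumophila Corby grown 3 days on BCYE agar was added at MOI 1. After 2 h, extracellular bacteria were washed off with PBS and compound was added in medium (control 1% DMSO). At 2 and 24 h, cells were lysed with 0.1% Triton X-100 and dilutions plated on BCYE. Colonies counted after 3–4 days at 37 °C. Three independent experiments in duplicate.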

## C=C[C@H]1CN(CC(=O)O)C(=O)[C@@H]2CCC[C@H]1N2S(=O)(=O)c1cc(Cl)cc(Cl)c1
[1]
  Ki: 7 to 25 nM

## C=C[C@H]1CNC(=O)[C@@H]2CCC[C@H]1N2S(=O)(=O)c1cc(Cl)cc(Cl)c1
[1]
  Ki: 49 to 80 nM

## C=C[C@H]1CN(CCCCOC)C(=O)[C@@H]2CCC[C@H]1N2S(=O)(=O)c1cc(Cl)cc(Cl)c1
[1]
  Ki: 249 nM

## C=C[C@H]1CN(Cc2ccco2)C(=O)[C@@H]2CCC[C@H]1N2S(=O)(=O)c1cc(Cl)cc(Cl)c1
[2]
  Ki: 5220 nM
Chlamydia trachomatis
  Activity: Active
[3]
  Ki: 1820 nM
[4]
  Ki: 1490 nM
[5]
  Ki: 315 nM
Chlamydia pneumoniae [6]
  Activity: Active
[7]
  Ki: 6590 nM
Chlamydia pneumoniae [8]
  Activity: Active

## C=C[C@H]1CN(CC(=O)OCC)C(=O)[C@@H]2CCC[C@H]1N2S(=O)(=O)c1cc(Cl)cc(Cl)c1
[1]
  Ki: 7 to 25 nM

## C=C[C@@H]1CN(CCN(C)C)C(=O)[C@@H]2CCC[C@H]1N2S(=O)(=O)c1cc(Cl)cc(Cl)c1
[1]
  Ki: 7 to 25 nM

## COC[C@H]1CN(Cc2ccccn2)C(=O)[C@@H]2CCC[C@H]1N2S(=O)(=O)c1cc(Cl)cc(Cl)c1
[1]
  Ki: 0.45 nM
[9]
  Ki: 1130 nM
[10]
  Ki: 18.9 nM
[11]
  Ki: 24.5 nM
[12]
  Ki: 60.5 nM
[13]
  Ki: 1.23 nM

## C=C[C@H]1CN(CCNC)C(=O)[C@@H]2CCC[C@H]1N2S(=O)(=O)c1cc(Cl)cc(Cl)c1
[1]
  Ki: 7 to 25 nM

## C=C[C@H]1CN(Cc2ccccn2)C(=O)[C@@H]2CCC[C@H]1N2S(=O)(=O)c1ccc(-c2ncccn2)cc1
[4]
  Ki: 52 nM

## C=C[C@H]1CN(C)C(=O)[C@@H]2CCC[C@H]1N2S(=O)(=O)c1cc(Cl)cc(Cl)c1
[1]
  Ki: 49 to 80 nM

## CC[C@H]1CN(Cc2ccccn2)C(=O)[C@@H]2CCC[C@H]1N2S(=O)(=O)c1cc(Cl)cc(Cl)c1
[2]
  Ki: 98.1 nM
Plasmodium falciparum [14]
  IC50: 3100 nM
[3]
  Ki: 1810 nM
Plasmodium falciparum [15]
  Activity: Dose-dependent effect
  IC50: 2300 nM
[4]
  Ki: 40.1 nM
[5]
  Ki: 399 nM
Legionella pneumophila
  growth inhibition (GI): Dose-dependent effect
[7]
  Ki: 598 nM

## CC[C@H]1CN(CCOC)C(=O)[C@@H]2CCC[C@H]1N2S(=O)(=O)c1cc(Cl)cc(Cl)c1
Plasmodium falciparum [15]
  IC50: 8300 nM
Legionella pneumophila
  growth inhibition (GI): Dose-dependent effect

## C=C[C@H]1CN(CC#N)C(=O)[C@@H]2CCC[C@H]1N2S(=O)(=O)c1cc(Cl)cc(Cl)c1
[1]
  Ki: 49 to 80 nM

## C=C[C@@H]1CN(CCF)C(=O)[C@@H]2CCC[C@H]1N2S(=O)(=O)c1cc(Cl)cc(Cl)c1
[1]
  Ki: 49 to 80 nM

## C=C[C@H]1CN(CCOC)C(=O)[C@@H]2CCC[C@H]1N2S(=O)(=O)c1cc(Cl)cc(Cl)c1
[1]
  Ki: 18.8 nM

## C#CCN1C[C@H](C=C)[C@H]2CCC[C@@H](C1=O)N2S(=O)(=O)c1cc(Cl)cc(Cl)c1
[1]
  Ki: 49 to 80 nM

## C=C[C@H]1CN(Cc2ncccc2F)C(=O)[C@@H]2CCC[C@H]1N2S(=O)(=O)c1cc(Cl)cc(Cl)c1
[1]
  Ki: 11.8 nM

## C=C[C@H]1CN(CC(N)=O)C(=O)[C@@H]2CCC[C@H]1N2S(=O)(=O)c1cc(Cl)cc(Cl)c1
[1]
  Ki: 7 to 25 nM

## C=C[C@H]1CN(CCCOC)C(=O)[C@@H]2CCC[C@H]1N2S(=O)(=O)c1cc(Cl)cc(Cl)c1
[1]
  Ki: 143 nM

## C=C[C@H]1CN(CCOCC)C(=O)[C@@H]2CCC[C@H]1N2S(=O)(=O)c1cc(Cl)cc(Cl)c1
[1]
  Ki: 21.1 nM
